Legend:
Assay type in all cases: functional
[1] = Growth inhibition of human OVCAR3 cells incubated for 48 hrs by sulforhodamine B assay; settings: OVCAR-3, 48 h
Method in brief: (§1)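 Cells were plated at 5,000–40,000 per well according to doubling time and preincubated 24 h at 37 °C in 5% CO2; time-zero plates were then TCA-fixed. Five concentrations (10-fold or ½-log dilutions, DMSO stock) were incubated 48 h. Cells were TCA-fixed, stained with 0.4% SRB and read at 515 nm. GI50 was taken where [(Ti−Tz)/(C−Tz)]×100 = 50.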

[2] = Growth inhibition of human SKOV3 cells incubated for 48 hrs by sulforhodamine B assay; settings: SK-OV-3, 48 h; method in brief: as §1
[3] = Growth inhibition of human Caki1 cells incubated for 48 hrs by sulforhodamine B assay; settings: CAKI-1, 48 h; for CC50: read-out: pLC50 (the source's name) (converted)
Method in brief: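 Cells seeded at 5,000–40,000/well according to doubling time and preincubated 24 h at 37 °C, 5% CO2. Time-zero plates were TCA-fixed. DMSO concentrate was diluted in medium with 50 µg/ml gentamicin to give five concentrations (10-fold or ½ log steps), then exposed 48 h. Cells were TCA-fixed, stained with 0.4% SRB and read at 515 nm. Percent growth was taken against time-zero and control; GI50, TGI and LC50 derived.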

[4] = Growth inhibition of human RXF393 cells incubated for 48 hrs by sulforhodamine B assay; settings: RXF 393, 48 h; method in brief: as §1
[5] = test system: SR; assay: Growth inhibition of human SR cells assessed as cell growth at 10^-7 M incubated for 48 hrs by sulforhodamine B assay; settings: read-out: Activity
[6] = Growth inhibition of human UO31 cells assessed as cell growth at 10^-5 M incubated for 48 hrs by sulforhodamine B assay; settings: UO-31, 48 h, read-out: Activity
[7] = Growth inhibition of human SNB19 cells assessed as cell growth at 10^-7 M incubated for 48 hrs by sulforhodamine B assay; settings: SNB-19, 48 h, read-out: Activity
[8] = test system: SK-MEL-2; assay: Growth inhibition of human SK-MEL-2 cells assessed as cell growth at 10^-7 M incubated for 48 hrs by sulforhodamine B assay; settings: SK-MEL-2, 48 h, read-out: Activity
[9] = Growth inhibition of human OVCAR4 cells assessed as cell growth at 10 uM incubated for 48 hrs by sulforhodamine B assay; settings: OVCAR-4, 48 h, read-out: Activity
[10] = Growth inhibition of human OVCAR8 cells assessed as cell growth at 10 uM incubated for 48 hrs by sulforhodamine B assay; settings: OVCAR-8, 48 h, read-out: Activity
[11] = Growth inhibition of human Hs 578T cells assessed as cell growth at 10^-7 M incubated for 48 hrs by sulforhodamine B assay; settings: read-out: Activity
[12] = Growth inhibition of human SF539 cells assessed as cell growth at 10^-8 M incubated for 48 hrs by sulforhodamine B assay; settings: SF-539, 48 h, read-out: Activity
[13] = test system: MDA-MB-468; assay: Growth inhibition of human MDA-MB-468 cells assessed as cell growth at 10^-6 M incubated for 48 hrs by sulforhodamine B assay; settings: MDA-MB-468, 48 h, read-out: Activity
[14] = Growth inhibition of human HOP92 cells assessed as cell growth at 10^-5 M incubated for 48 hrs by sulforhodamine B assay; settings: HOP-92, 48 h, read-out: Activity
[15] = test system: NCI-H460; assay: Growth inhibition of human NCI-H460 cells assessed as cell growth at 10^-5 M incubated for 48 hrs by sulforhodamine B assay; settings: NCI-H460, 48 h, read-out: Activity
[16] = Growth inhibition of human SF295 cells assessed as cell growth at 10^-5 M incubated for 48 hrs by sulforhodamine B assay; settings: SF-295, 48 h, read-out: Activity
[17] = test system: U-251; assay: Growth inhibition of human U251 cells assessed as cell growth at 10^-5 M incubated for 48 hrs by sulforhodamine B assay; settings: U-251, 48 h, read-out: Activity
[18] = test system: NCI-H522; assay: Growth inhibition of human NCI-H522 cells assessed as cell growth at 10 uM incubated for 48 hrs by sulforhodamine B assay; settings: NCI-H522, 48 h, read-out: Activity
[19] = test system: U-251; assay: Growth inhibition of human U251 cells assessed as cell growth at 10 uM incubated for 48 hrs by sulforhodamine B assay; settings: U-251, 48 h, read-out: Activity
[20] = read-out: LC50 (the source's name)
[21] = read-out: pLC50 (the source's name) (converted)

## Clc1ccc(-c2nc(Nc3ccc(-c4nc5ccccc5[nH]4)cc3)nc(N3CCOCC3)n2)cc1
[1]; read-out: GI50
  GI50: 374 nM
[1]; [20]
  CC50: 3990 nM
[1]; read-out: TGI
  TGI: 1370 nM
[1]; read-out: pGI50 (converted)
  GI50: 372 nM
[1]; [21]
  CC50: 3980 nM
[1]; read-out: pTGI (converted)
  TGI: 1380 nM
[2]; read-out: GI50
  GI50: 1840 nM
[2]; [20]
  CC50: 100000 nM
[2]; read-out: TGI
  TGI: 3280 nM
[2]; read-out: pGI50 (converted)
  GI50: 1820 nM
[2]; [21]
  CC50: 100000 nM
[2]; read-out: pTGI (converted)
  TGI: 3310 nM
[3]
  LC50: 5230 nM
  CC50: 5250 nM
[3]; read-out: GI50
  GI50: 1410 nM
[3]; read-out: TGI
  TGI: 2720 nM
[3]; read-out: pGI50 (converted)
  GI50: 1410 nM
[3]; read-out: pTGI (converted)
  TGI: 2690 nM
[4]; read-out: GI50
  GI50: 222 nM
[4]; read-out: TGI
  TGI: 450 nM
[4]; read-out: pGI50 (converted)
  GI50: 224 nM
[4]; read-out: pTGI (converted)
  TGI: 447 nM
[5]
  growth at 0.1 µM: -5%
[6]
  growth at 10 µM: -86%
[7]
  growth at 0.1 µM: 95%
[8]
  growth at 0.1 µM: 92%
[9]
  growth at 10 µM: -73.9%
[10]
  growth at 10 µM: -73.8%
[11]
  growth at 0.1 µM: 87%
[12]
  growth at 0.01 µM: 98%
[13]
  growth at 1 µM: 25%
[14]
  growth at 10 µM: -90%
[15]
  growth at 10 µM: -73%
[16]
  growth at 10 µM: -85%
[17]
  growth at 10 µM: -92%
[18]
  growth at 10 µM: -73.9%
[19]
  growth at 10 µM: -93%

## c1ccc2[nH]c(-c3ccc(Nc4nc(N5CCCCC5)nc(N5CCOCC5)n4)cc3)nc2c1
[1]; read-out: GI50
  GI50: 2400 nM
[1]; [20]
  CC50: > 100000 nM
[1]; read-out: TGI
  TGI: 6190 nM
[1]; read-out: pGI50 (converted)
  GI50: 2400 nM
[1]; [21]
  CC50: > 100000 nM
[1]; read-out: pTGI (converted)
  TGI: 6170 nM
[2]; read-out: GI50
  GI50: 2370 nM
[2]; [20]
  CC50: 26900 nM
[2]; read-out: TGI
  TGI: 5430 nM
[2]; read-out: pGI50 (converted)
  GI50: 2340 nM
[2]; [21]
  CC50: 26900 nM
[2]; read-out: pTGI (converted)
  TGI: 5370 nM
[3]; read-out: GI50
  GI50: 1810 nM
[3]; read-out: TGI
  TGI: 4080 nM
[3]; read-out: pGI50 (converted)
  GI50: 1820 nM
[3]; read-out: pTGI (converted)
  TGI: 4070 nM
[4]; read-out: GI50
  GI50: 808 nM
[4]; [20]
  CC50: > 100000 nM
[4]; read-out: TGI
  TGI: 3280 nM
[4]; read-out: pGI50 (converted)
  GI50: 813 nM
[4]; [21]
  CC50: > 100000 nM
[4]; read-out: pTGI (converted)
  TGI: 3310 nM
[5]
  growth at 0.1 µM: 88%
[6]
  growth at 10 µM: -35%
[7]
  growth at 0.1 µM: 98%
[8]
  growth at 0.1 µM: 102%
[9]
  growth at 10 µM: 61.2%
[10]
  growth at 10 µM: 45.7%
[11]
  growth at 0.1 µM: 94%
[12]
  growth at 0.01 µM: 99%
[13]
  growth at 1 µM: 106%
[14]
  growth at 10 µM: -54%
[15]
  growth at 10 µM: -26%
[16]
  growth at 10 µM: -43%
[18]
  growth at 10 µM: 9.25%
[19]
  growth at 10 µM: 8.02%

## c1ccc(-c2nc(Nc3ccc(-c4nc5ccccc5[nH]4)cc3)nc(N3CCOCC3)n2)cc1
[1]; read-out: GI50
  GI50: 1520 nM
[1]; [20]
  CC50: 5830 nM
[1]; read-out: TGI
  TGI: 2980 nM
[1]; read-out: pGI50 (converted)
  GI50: 1510 nM
[1]; [21]
  CC50: 5890 nM
[1]; read-out: pTGI (converted)
  TGI: 2950 nM
[2]; read-out: GI50
  GI50: 2110 nM
[2]; [20]
  CC50: 8470 nM
[2]; read-out: TGI
  TGI: 4230 nM
[2]; read-out: pGI50 (converted)
  GI50: 2090 nM
[2]; [21]
  CC50: 8510 nM
[2]; read-out: pTGI (converted)
  TGI: 4270 nM
[3]
  LC50: 5060 nM
  CC50: 5010 nM
[3]; read-out: GI50
  GI50: 1280 nM
[3]; read-out: TGI
  TGI: 2540 nM
[3]; read-out: pGI50 (converted)
  GI50: 1290 nM
[3]; read-out: pTGI (converted)
  TGI: 2570 nM
[4]; read-out: GI50
  GI50: 501 nM
[4]; [20]
  CC50: 7240 nM
[4]; read-out: TGI
  TGI: 2120 nM
[4]; read-out: pGI50 (converted)
  GI50: 501 nM
[4]; [21]
  CC50: 7240 nM
[4]; read-out: pTGI (converted)
  TGI: 2140 nM
[5]
  growth at 0.1 µM: 58%
[6]
  growth at 10 µM: -78%
[7]
  growth at 0.1 µM: 95%
[8]
  growth at 0.1 µM: 101%
[9]
  growth at 10 µM: -47.2%
[10]
  growth at 10 µM: -50.4%
[11]
  growth at 0.1 µM: 94%
[12]
  growth at 0.01 µM: 98%
[13]
  growth at 1 µM: 102%
[14]
  growth at 10 µM: -75%
[15]
  growth at 10 µM: -70%
[16]
  growth at 10 µM: -76%
[17]
  growth at 10 µM: -85%
[18]
  growth at 10 µM: -68.2%
[19]
  growth at 10 µM: -67.5%

## Fc1ccc(-c2nc(Nc3ccc(-c4nc5ccccc5[nH]4)cc3)nc(N3CCOCC3)n2)cc1
[1]; read-out: GI50
  GI50: 1820 nM
[1]; read-out: TGI
  TGI: 3910 nM
[1]; read-out: pGI50 (converted)
  GI50: 1820 nM
[1]; read-out: pTGI (converted)
  TGI: 3890 nM
[2]; read-out: GI50
  GI50: 2370 nM
[2]; [20]
  CC50: > 100000 nM
[2]; read-out: TGI
  TGI: 5530 nM
[2]; read-out: pGI50 (converted)
  GI50: 2340 nM
[2]; [21]
  CC50: > 100000 nM
[2]; read-out: pTGI (converted)
  TGI: 5500 nM
[3]
  LC50: > 100000 nM
  CC50: > 100000 nM
[3]; read-out: GI50
  GI50: 1980 nM
[3]; read-out: TGI
  TGI: 5020 nM
[3]; read-out: pGI50 (converted)
  GI50: 2000 nM
[3]; read-out: pTGI (converted)
  TGI: 5010 nM
[4]; read-out: GI50
  GI50: 459 nM
[4]; [20]
  CC50: > 100000 nM
[4]; read-out: TGI
  TGI: 2510 nM
[4]; read-out: pGI50 (converted)
  GI50: 457 nM
[4]; [21]
  CC50: > 100000 nM
[4]; read-out: pTGI (converted)
  TGI: 2510 nM
[5]
  growth at 0.1 µM: 87%
[6]
  growth at 10 µM: -30%
[7]
  growth at 0.1 µM: 97%
[8]
  growth at 0.1 µM: 101%
[9]
  growth at 10 µM: 59.8%
[10]
  growth at 10 µM: 39.2%
[11]
  growth at 0.1 µM: 93%
[12]
  growth at 0.01 µM: 98%
[13]
  growth at 1 µM: 106%
[14]
  growth at 10 µM: -67%
[15]
  growth at 10 µM: -22%
[16]
  growth at 10 µM: -35%
[17]
  growth at 10 µM: 5%
[18]
  growth at 10 µM: 11.9%
[19]
  growth at 10 µM: 6.38%
